Data: ChEMBL document CHEMBL1156595, “Studies on the antifungal properties of N-thiolated beta-lactams” (2008)
In brackets after ≈: the same amount, converted by molar mass. Activity calls are given as the source filed them. The calls are words filed in the database; no cut-off is given here.

Experiments:
Candida tropicalis [1] = experiment: Antifungal activity against Candida tropicalis clinical isolate after 24 hrs by NCCLS M27-A2 method; format: functional
How it was run: (§1)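 Broth dilution in yeast nitrogen broth. Lactam from a 1 mg/mL DMSO stock was serially diluted down to 0.125 ug/mL. Each tube got 1 uL of a 10^6 CFU/mL inoculum in sterile NaCl. Incubation was 24 or 48 h at 26°C or 37°C depending on strain. Growth was read by optical density. MIC was the lowest concentration inhibiting all growth, averaged over triplicates.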

Aspergillus niger = experiment: Antifungal activity against Aspergillus niger in potato dextrose agar by agar dilution method; format: functional
How it was run: (§2)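 Agar dilution MIC, run per NCCLS guidance. Medium was potato dextrose agar for A. niger and YM agar for S. cerevisiae.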

Kluyveromyces marxianus [2] = experiment: Antifungal activity against Candida kefyr ATCC 20409 assessed as growth inhibition zone at 50 ug after 24 hrs by Kirby-Bauer agar diffusion assay; format: functional; details: ATCC 20409, 24 h, read-out: IZ
How it was run: (§3)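 Disk diffusion on yeast nitrogen base agar, swabbed with a McFarland 0.5 suspension in saline. 6 mm cellulose disks carried 10 µL of a 5 mg/mL CH2Cl2 stock (50 ug per disk), air-dried, three disks per plate. Plates were sealed and incubated 24 h at 37°C. Cleared inhibition zones were measured and averaged over triplicates.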

Clavispora lusitaniae [3] = experiment: Antifungal activity against Candida lusitaniae ATCC 34449 after 24 hrs by NCCLS M27-A2 method; format: functional; details: ATCC 34449, 24 h; how it was run: as §1
Nakaseomyces glabratus [4] = experiment: Antifungal activity against Candida glabrata ATCC 15126 after 48 hrs by NCCLS M27-A2 method; format: functional; details: ATCC 15126, 48 h; how it was run: as §1
Candida albicans [5] = experiment: Antifungal activity against Candida albicans ATCC 2091 after 24 hrs by NCCLS M27-A2 method; format: functional; details: ATCC 2091, 24 h; how it was run: as §1
Saccharomyces cerevisiae = experiment: Antifungal activity against Saccharomyces cerevisiae in YM agar by agar dilution method; format: functional; how it was run: as §2
Candida albicans [6] = experiment: Antifungal activity against Candida albicans ATCC 2091 assessed as degradation of intracellular membrane at <5 ug/ml after 4 hrs by transmission electron microscopy; format: functional, organism-based
Nakaseomyces glabratus [7] = experiment: Antifungal activity against Candida glabrata ATCC 15126 after 24 hrs by NCCLS M27-A2 method; format: functional; details: ATCC 15126, 24 h; how it was run: as §1
Clavispora lusitaniae [8] = experiment: Antifungal activity against Candida lusitaniae ATCC 34449 assessed as growth inhibition zone at 50 ug after 24 by Kirby-Bauer agar diffusion assay; format: functional; details: read-out: IZ; how it was run: as §3
Clavispora lusitaniae [9] = experiment: Antifungal activity against Candida lusitaniae ATCC 34449 after 48 hrs by NCCLS M27-A2 method; format: functional; details: ATCC 34449, 48 h; how it was run: as §1
Pichia kudriavzevii = experiment: Antifungal activity against Candida krusei ATCC 14243 assessed as growth inhibition zone at 50 ug after 24hrs by Kirby-Bauer agar diffusion assay; format: functional; details: ATCC 14243, 24 h, read-out: IZ; how it was run: as §3
Candida albicans [10] = experiment: Antifungal activity against Candida albicans ATCC 2091 after 48 hrs by NCCLS M27-A2 method; format: functional; details: ATCC 2091, 48 h; how it was run: as §1
Candida tropicalis [11] = experiment: Antifungal activity against Candida tropicalis clinical isolate assessed as growth inhibition zone at 50 ug after 24 hrs by Kirby-Bauer agar diffusion assay; format: functional; details: read-out: IZ; how it was run: as §3
Nakaseomyces glabratus [12] = experiment: Antifungal activity against Candida glabrata ATCC 15126 assessed as growth inhibition zone at 50 ug after 24 hrs by Kirby-Bauer agar diffusion assay; format: functional; details: ATCC 15126, 24 h, read-out: IZ; how it was run: as §3
Kluyveromyces marxianus [13] = experiment: Antifungal activity against Candida kefyr ATCC 20409 after 24 hrs by NCCLS M27-A2 method; format: functional; details: ATCC 20409, 24 h; how it was run: as §1
Candida parapsilosis [14] = experiment: Antifungal activity against Candida parapsilosis ATCC 22019 after 24 hrs by NCCLS M27-A2 method; format: functional; details: Lodderomyces parapsilosis, ATCC 22019, 24 h; how it was run: as §1
Kluyveromyces marxianus [15] = experiment: Antifungal activity against Candida kefyr ATCC 20409 after 48 hrs by NCCLS M27-A2 method; format: functional; details: ATCC 20409, 48 h; how it was run: as §1
Candida tropicalis [16] = experiment: Antifungal activity against Candida tropicalis clinical isolate after 48 hrs by NCCLS M27-A2 method; format: functional; how it was run: as §1
Candida parapsilosis [17] = experiment: Antifungal activity against Candida parapsilosis ATCC 22019 assessed as growth inhibition zone at 50 ug after 24 hrs by Kirby-Bauer agar diffusion assay; format: functional; details: Lodderomyces parapsilosis, ATCC 22019, 24 h; read-out: IZ; how it was run: as §3
Candida parapsilosis [18] = experiment: Antifungal activity against Candida parapsilosis ATCC 22019 after 48 hrs by NCCLS M27-A2 method; format: functional; details: Lodderomyces parapsilosis, ATCC 22019, 48 h; how it was run: as §1
Candida albicans [19] = experiment: Antifungal activity against Candida albicans ATCC 2091 assessed as growth inhibition zone at 50 ug after 24 hrs by Kirby-Bauer agar diffusion assay; format: functional; details: ATCC 2091, 24 h, read-out: IZ; how it was run: as §3
Cyberlindnera jadinii [20] = experiment: Antifungal activity against Candida utilis ATCC 29950 after 24 hrs by NCCLS M27-A2 method; format: functional; details: Williopsis jadinii, ATCC 29950, 24 h; how it was run: as §1
Cyberlindnera jadinii [21] = experiment: Antifungal activity against Candida utilis ATCC 29950 assessed as growth inhibition zone at 50 ug after 24 by Kirby-Bauer agar diffusion assay; format: functional; details: Williopsis jadinii, read-out: IZ; how it was run: as §3
Cyberlindnera jadinii [22] = experiment: Antifungal activity against Candida utilis ATCC 29950 after 48 hrs by NCCLS M27-A2 method; format: functional; details: Williopsis jadinii, ATCC 29950, 48 h; how it was run: as §1
Candida albicans [23] = experiment: Antifungal activity against Candida albicans ATCC 2091 by […]; format: functional
How it was run: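 Tube broth dilution in yeast nitrogen broth. Lactam was added from a 1 mg/mL DMSO stock and serially diluted down to 0.125 ug/mL in broth. Each tube was inoculated with 1 uL of a 10^6 CFU/mL fungal suspension in sterile NaCl and incubated 24 or 48 h at 26°C or 37°C, depending on strain. Growth was read by optical density. MIC is the lowest concentration inhibiting all growth, averaged over triplicates.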

| Structure (SMILES) | zone of inhibition at 50 µg/disc (Kluyveromyces marxianus [2]) [mm] | zone of inhibition at 50 µg/disc (Clavispora lusitaniae [8]) [mm] | zone of inhibition at 50 µg/disc (Pichia kudriavzevii) [mm] | zone of inhibition at 50 µg/disc (Candida tropicalis [11]) [mm] | zone of inhibition at 50 µg/disc (Nakaseomyces glabratus [12]) [mm] | zone of inhibition at 50 µg/disc (Candida parapsilosis [17]) [mm] | zone of inhibition at 50 µg/disc (Candida albicans [19]) [mm] | zone of inhibition at 50 µg/disc (Cyberlindnera jadinii [21]) [mm] | other results |
| --- | --- | --- | --- | --- | --- | --- | --- | --- | --- |
| CO[C@H]1C(=O)N(SC)[C@H]1c1ccccc1Cl | 17 | 20 | 0 | 21 | 25 | 33 | 23 | 22 | MIC (Candida tropicalis [1]): 10 µg/mL (≈ 38.8 µM); MIC (Aspergillus niger): 16 µg/mL (≈ 62.1 µM); MIC (Clavispora lusitaniae [3]): 10 µg/mL (≈ 38.8 µM); MIC (Nakaseomyces glabratus [4]): 10 µg/mL (≈ 38.8 µM); MIC (Candida albicans [5]): < 5 µg/mL; MIC (Saccharomyces cerevisiae): 32 µg/mL (≈ 124 µM); Activity (Candida albicans [6]): Active; MIC (Nakaseomyces glabratus [7]): 10 µg/mL (≈ 38.8 µM); MIC (Clavispora lusitaniae [9]): 15 µg/mL (≈ 58.2 µM); MIC (Candida albicans [10]): < 5 µg/mL; MIC (Kluyveromyces marxianus [13]): 10 µg/mL (≈ 38.8 µM); MIC (Candida parapsilosis [14]): < 5 µg/mL; MIC (Kluyveromyces marxianus [15]): 35 µg/mL (≈ 136 µM); MIC (Candida tropicalis [16]): 30 µg/mL (≈ 116 µM); MIC (Candida parapsilosis [18]): < 5 µg/mL; MIC (Cyberlindnera jadinii [20]): 10 µg/mL (≈ 38.8 µM); MIC (Cyberlindnera jadinii [22]): 15 µg/mL (≈ 58.2 µM) |
| Clc1ccccc1C(c1ccccc1)(c1ccccc1)n1ccnc1 [CLOTRIMAZOLE] |  |  |  |  |  |  |  |  | MIC (Candida albicans [23]): 2 µg/mL (≈ 5.8 µM) |
| CO[C@H]1C(=O)N(SC)[C@H]1c1cccc(I)c1 | 15 | 19 | 0 | 14 | 19 | 22 | 14 | 15 |  |
| CO[C@H]1C(=O)N(SC)[C@H]1c1cccc(Cl)c1 | 13 | 13 | 0 | 20 | 21 | 28 | 23 | 19 |  |
| CO[C@H]1C(=O)N(SC)[C@H]1CCc1ccccc1 | 24 | 15 | 0 | 17 | 20 | 14 | 34 | 28 |  |
| CSN1C(=O)[C@H](Oc2ccccc2)[C@@H]1CCc1ccccc1 | 19 | 14 | 0 | 19 | 18 | 14 | 25 | 21 |  |
